In the M2OR odorant receptor database:

target: T1, UniProt E9Q9Z6; conditions: stereoisomer not certain
T1 sequence (whole entry): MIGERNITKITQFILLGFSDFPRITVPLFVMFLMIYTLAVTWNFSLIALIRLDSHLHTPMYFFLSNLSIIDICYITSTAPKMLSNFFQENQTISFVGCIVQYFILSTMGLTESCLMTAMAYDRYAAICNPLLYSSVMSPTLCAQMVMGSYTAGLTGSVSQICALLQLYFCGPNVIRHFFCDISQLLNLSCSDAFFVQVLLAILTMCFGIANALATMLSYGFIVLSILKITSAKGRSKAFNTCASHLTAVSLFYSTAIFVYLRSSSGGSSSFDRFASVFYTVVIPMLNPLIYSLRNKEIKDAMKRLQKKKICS
How it was run: (§1)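 Each receptor–molecule pair is labelled responsive or non-responsive (inactive) according to whether the original authors judged the measured signal statistically different from baseline. The data were taken from the main text and supplementary material of published papers and checked for typos and inconsistencies. Assay methods differed by source, with transient luciferase assays in mammalian cell lines being common.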

Odorant receptor agonist call, inactive:
O=C1CCCCCCCCC1
CCCCCCCC(=O)CCCCCCC
CC1C(C)(C)C2=C(C(=O)CCC2)C1(C)C (stereo not drawn)
C1CCCCCCCCCCCCCC1
O=C1CCCCCCCCCC1
CCC(=O)OCC(C)(C)OC(C)C1CCCC(C)(C)C1 (stereo not drawn)
O=C1CCCCCC=CCCCCCCCCO1

Odorant receptor agonist call, active:
CC1CC=CCCCCCCCCC(=O)C1 (stereo not drawn)
O=C1CCCC=CCCCCCCCCCC1
CCCCCCCCCCCCCC(C)=O
OC1CCCCCCCCCCCCCC1
CC1CCCCCCCCCCCC(=O)C1 (stereo not drawn)
CC1CCCCCCCCCCCCC(=O)C1 (stereo not drawn)
CC(=O)c1c(C)c([N+](=O)[O-])c(C(C)(C)C)c([N+](=O)[O-])c1C
O=C1CCCCCCCCCCCCCC1
O=C1C=CCCCCCCCCCCCCO1
O=C1CCCCCCC=CCCCCCCC1

target: T2, UniProt E9QAT7; conditions: stereoisomer not certain
T2 sequence (whole entry): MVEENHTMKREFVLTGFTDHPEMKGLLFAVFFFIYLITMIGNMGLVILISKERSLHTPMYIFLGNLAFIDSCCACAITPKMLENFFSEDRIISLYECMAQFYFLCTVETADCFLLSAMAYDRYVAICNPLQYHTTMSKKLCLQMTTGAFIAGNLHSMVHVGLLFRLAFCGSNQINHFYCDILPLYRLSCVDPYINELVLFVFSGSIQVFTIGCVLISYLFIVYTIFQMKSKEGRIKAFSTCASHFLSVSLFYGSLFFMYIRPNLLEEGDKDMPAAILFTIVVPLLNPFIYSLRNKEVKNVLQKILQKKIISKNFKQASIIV
How it was run: as §1

Odorant receptor agonist call, inactive:
CCc1nccnc1C
CC(=O)c1nccnc1C
CC(=O)c1cnccn1
COC1=C(C)OC(C)C1=O (stereo not drawn)
CC1CCc2nccnc21 (stereo not drawn)
COc1nccnc1CC(C)C
Cc1cnc(C)cn1
Cc1nccnc1C
CCc1nccnc1C(C)=O
C=Cc1cnccn1
Cc1cnccn1

Odorant receptor agonist call, active:
CCc1cnc(C)c(C)n1
Cc1cnc(C)c(C)n1
Cc1cncc(C)n1
CCc1nccnc1OC
CC1=NC(C)C(C)S1 (stereo not drawn)
